Bioassay records: PubChem BioAssay, several laboratories
Most compounds without a hit are left out; they make up all but 1.3% or so of the library.
S1P4 agonist – agonists of human S1P4 receptor. O95977. S1P4-expressing cell line, agonist reporter assay. activation, % at 4.98 µM. actives 0.35% (n = 220,000). AID 1509; in the data active = activation above about 11%;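 also: 0% = DMSO vehicle and 100% = reference agonist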
S1P4 antagonist – antagonists of human S1P4 receptor. inhibition, % at 4.98 µM. S1P4-expressing cells, antagonist mode, reporter read-out. O95977. actives 0.26% (n = 220,000); in the data active = inhibition above about 29%;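 also: 0% = wells stimulated with agonist and 100% = vehicle wells without agonist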
S1P3 antag – antagonists of human S1P3 receptor; CHO S1P3 NFAT-BLA reporter, FRET fluorescence, antagonist mode; inhibition, % at 4.98 µM; actives 0.27% (n = 170,000);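 active = inhibition above the plate cutoff, the mean inhibition of test wells on that plate plus 3 SD, cut at about 28% in these data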;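 also: cells challenged with S1P at its EC80 of 0.8 µM; blue over green emission ratio from cleaved BLA substrate after 4 h stimulation; 0% = S1P-stimulated wells and 100% = unstimulated DMSO-only wells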
Target sequence (Q99500 whole entry, looked up): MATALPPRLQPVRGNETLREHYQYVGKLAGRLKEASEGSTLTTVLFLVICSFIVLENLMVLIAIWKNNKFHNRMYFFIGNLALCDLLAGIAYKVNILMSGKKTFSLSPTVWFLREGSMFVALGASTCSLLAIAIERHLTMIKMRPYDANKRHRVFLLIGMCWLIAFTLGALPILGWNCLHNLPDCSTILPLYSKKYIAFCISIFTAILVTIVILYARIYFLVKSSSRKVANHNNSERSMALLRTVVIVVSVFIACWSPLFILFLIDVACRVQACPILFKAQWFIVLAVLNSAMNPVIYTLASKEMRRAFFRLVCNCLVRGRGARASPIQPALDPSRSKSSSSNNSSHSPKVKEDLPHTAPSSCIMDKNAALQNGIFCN
MDM2 E3 inh – Mdm2 E3 ligase (human) inhibition | Q00987 | cell-based MDM2 ubiquitination luciferase reporter, 2 h; 0 = plate control, 100 = twice control, blank-subtracted | signal enhancement, % at 5 µM | actives 0.11% (n = 210,000) | AID 1230;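 active = signal enhancement of 30% or more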;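 also: luminescence tracks abundance of the self-degrading MDM2-luciferase fusion protein; higher signal means inhibition of MDM2 E3 ligase activity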
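test system = mammalian cells stably expressing self-ubiquitinating, self-degrading MDM2 E3–luciferase fusion | quantity = 2000 cells/well | incubation = cell settling 4 h, compound treatment 2 h, both 37 °C | signal = luminescence with SteadyLite reagent, 15 min at room temperature | evaluation = % enhancement relative to plate controls after blank subtraction | benchmarks = plate controls and plate blanks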
Hsp70 activator – switches on Hsp70 transcription. HeLa Hsp70 promoter luciferase reporter, luminescence; scaled: vehicle 0, proteasome-inhibitor control 100%. activation, % at 10 µM. actives 0.04% (n = 200,000). AID 1203;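 active = activation above the mean across all tested compounds plus 3 SD, cutoff set per campaign, cut at about 5.5% in these data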;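 also: 100% = MG132 at 30 µM as the positive control and 0% = DMSO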
Dynein transport – blocks dynein driven cargo transport along microtubules. 3617.4 mouse cells, GR-EGFP nuclear translocation imaging; test concentration mostly 20 µM; stimulated with dexamethasone, 1 µM; stronger effect = lower value. z-score, hits read low. AID 1381. actives 0.47% (n = 220,000);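 active = plate z-score of nuclear minus cytoplasmic receptor signal below a set negative limit, without overly bright fluorescence or cell loss, cut at about -3.5 in these data, passing the limit was not always enough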;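 also: z-score of nuclear minus cytoplasmic ring GR-EGFP intensity difference per well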
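Buffer or medium: tet-free, stripped-serum medium; reagent: dexamethasone at 1.0 µM final, 30 min; incubation: 48 h induction, 1 h compound, 30 min dex at 37 °C; measured by: formaldehyde fixation, Hoechst nuclear stain, 10x automated fluorescence imaging; read-out: nuclear-to-cytoplasmic GR-EGFP distribution per well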
Starred values were filed as active, the others as inactive; · = no result given.

SMILES	S1P4 agonist	S1P4 antagonist	S1P3 antag	MDM2 E3 inh	Hsp70 activator	Dynein transport
COCc1cc(=O)[nH]c(Nc2nc3ccc(C)cc3o2)n1	1	-1	·	36*	0	0.92
CC(C)(C)c1ccc(C(=O)NCc2cccnc2)cc1	-1	-3	75*	-3	0	-1
CN(C)c1ccc(/C=N/NC(=O)Cn2nnc3ccccc32)cc1	1	1	-25	-10	0	0.39
O=C(Cn1ncc(Cl)c(Cl)c1=O)NCC1CCCCC1	0	17	-7	80*	0	-6.2*
Cc1nnc(NC(=O)CSc2nccn2-c2ccc(F)cc2)s1	-1	-12	3	-13	0	-0.5
Cc1ccc2[nH]c3c(NCc4ccco4)ncnc3c2c1	-2	2	59*	·	-1	-0.37
Cn1c(CSc2ncccn2)nnc1SCC(=O)N1CCCC1	1	-8	-1	-4	0	0.25
CC(=O)Oc1ccc2c(c1)Oc1cc(OC(C)=O)ccc1C21OC(=O)c2ccccc21	-1	2	12	-5	0	-4.7*
Cc1nc2ccccc2n1CC(=O)N1CC(=O)Nc2ccccc21	-4	-4	-6	1	0	0.2
Cc1ccc(C)c(-n2nnnc2SCC(=O)NNC(=O)c2ccco2)c1	-1	-4	-33	-4	0	1.1
O=C(CNC(=O)c1ccc(F)cc1)Nc1ccccc1C(F)(F)F	0	-14	-13	·	·	-1.6
O=C1OCC2=C1C(c1ccc(F)cc1)c1cc3c(cc1N2)OCO3 (stereo not given)	4	-10	-2	-11	0	0.43
CCc1nc(NC(=O)NS(=O)(=O)c2ccccc2C(=O)OC)nc(OC)n1	0	10	5	-16	0	-1
COC(=O)[C@@]1(Cc2ccc(OC)cc2)[C@@H]2C(=CC(=O)[C@H]2CC(=O)C(=O)N(C)C)CN1C(=O)c1ccccc1	2	5	7	·	1	-4.8*
CCCNC(=O)C12CCC(C)(c3nc4cc(C)c(C)cc4nc31)C2(C)C (stereo not given)	-1	-1	-7	-2	0	0.31
Cc1cc(NC(=O)C2CC2)ncc1NC(=O)C12CC3CC(CC(C3)C1)C2	0	-4	·	30*	0	0.24
CCOc1ccc(/C=C(\C#N)C(=O)c2c(C)[nH]c3ccccc23)cc1OC	0	-8	-16	2	0	-0.73
CCN1/C(=C/c2ccc3ccccc3[n+]2CC)C=Cc2ccccc21	2	-23	·	-33	0	2
CC1=CC(=O)c2c(O)ccc(O)c2C1=O	-2	-3	-8	-27	0	-3.9*
Cc1nn(CCCC(=O)NCc2ccccc2)c(C)c1[N+](=O)[O-]	1	-16	-3	40*	0	-0.33
CCOC(=O)c1sc2nc(NC(=O)c3cccs3)sc2c1C	·	·	70*	·	·	·
O=[N+]([O-])c1cc(-c2ncccn2)c([N+](=O)[O-])s1	-1	25	1	4	0	-3.9*
COc1ccc(C)cc1C1=Nc2ccccc2C1(C)C	1	-5	10	30*	0	-0.52
Nc1nc(-c2cccc(NS(=O)(=O)c3ccccc3)c2)cs1	-4	0	53*	-8	0	-0.032
Cc1cc(C(=O)CN2C(=O)CN(C)C2=O)c(C)n1-c1cccc(S(=O)(=O)N2CCOCC2)c1	1	-13	5	-24	0	-0.59
SMILES	S1P4 agonist	S1P4 antagonist	S1P3 antag	MDM2 E3 inh	Hsp70 activator	Dynein transport
CCOC(=O)c1nnn(-c2nonc2N)c1COc1cc(C)c(Cl)c(C)c1	3	1	58*	·	0	-0.55
COc1ccc(S(=O)(=O)N2CCN(c3ccc(C)cc3C)CC2)cc1OC	-1	1	103*	-6	0	-1.1
COc1ccc(/C=C2\SC(=N)N(c3nccs3)C2=O)cc1OC	2	-4	-9	-6	0	0.63
Cc1cccc(NC(=O)CN2C(=O)N/C(=C/c3cc(C)n(C(C)C)c3C)C2=O)c1	-3	6	·	6	0	-0.37
CCOC(=O)C1C(c2ccccc2)N(C)OC1(O)C(F)(F)F (stereo not given)	4	-6	-17	35*	0	-0.2
NC(=O)N/N=C/c1ccccc1OC(=O)c1ccccc1Br	-1	0	9	-15	0	0.29
Cc1ccc2nc(SCC(=O)Nc3cccc([N+](=O)[O-])c3)[nH]c2c1	0	-19	·	-6	0	-0.083
Fc1ccc(Nc2nnc(C(F)(F)F)s2)cc1	1	2	-7	0	·	-0.59
COc1ccccc1-c1cc(SC)c(C#N)c(=O)o1	0	-12	7	36*	0	-2.4
CNC(=S)n1cnc(N)n1	0	-1	2	·	·	-0.81
COc1cc(OC)c(NC(C)C(=O)N2CCCC2)cc1Cl (stereo not given)	-2	1	-17	-7	1	-0.31
CC(=O)c1ccc(OCC(O)Cn2nnc3ccccc32)cc1 (stereo not given)	-1	1	0	36*	0	2.3
CCC(C)(C)c1ccc(OCCCC[n+]2ccc(C)cc2)c(C(C)(C)CC)c1	-1	-6	-15	-24	0	-3.6*
Cc1ccc(NC(=O)COC(=O)CSC(=S)N2CCOCC2)cc1	0	5	-16	-9	0	-0.95
O=C1CN(c2cc(Cl)cc(Cl)c2)C(=O)CN1/N=C/c1cccnc1	1	6	2	77*	·	1
CCN(CC(=O)Nc1ccc(N2CCOCC2)cc1)Cc1nc2ccccc2c(=O)[nH]1	0	-18	·	39*	0	-0.057
CCCCCOc1ccccc1C(=O)NCCCC(=O)O	0	-15	·	-6	0	-0.35
COc1cc(C2=NOC(C(=O)NC3CCCCC3)C2)cc(OC)c1OC (stereo not given)	2	-13	96*	1	0	0.4
CC1=C(C(=O)OCC2CCCO2)C(c2ccsc2)C2=C(CCCC2=O)N1 (stereo not given)	1	-35	-13	-2	0	0.26
CCCC(c1nnnn1Cc1ccco1)N1CCN(c2cc(Cl)ccc2C)CC1 (stereo not given)	-1	9	60*	-24	0	-0.29
O=C(Nc1cccc(C(F)(F)F)c1)c1cc(S(=O)(=O)N2CCCCC2)ccc1N1CCOCC1	1	-13	·	38*	0	0.057
O=c1[nH]nc(N2CCOCC2)c(=O)[nH]1	0	5	5	-11	·	0.47
